In article PMC7194030 (Science translational medicine, 2019):
Where a name gives a salt, the structure may show the parent alone. Read-outs that look alike come from different tables or passages of the source.

Legend:
murine BFU-Es [1] = test: Mouse BFU-E culture system; assay type: cell-based; conditions: for Percentage of Ter119+ cells with or without compound: day 14 of culture, flow cytometry; for BFU-E expansion: purified murine fetal liver BFU-Es, cell numbers counted days 0 to 9
In short: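 Cells are counted from day 0 to day 9 (three distinct samples; two-way ANOVA). At end of culture, cells are stained with anti-Ter119 and Ter119+ percentage is measured by flow cytometry (three samples; one-tailed t test).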

murine BFU-Es [2] = test: RNA-seq of cultured BFU-Es; assay type: cell-based, mouse; conditions: 100 μM oxyphenonium bromide or 3 nM PD102807
In short: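 BFU-Es FACS-sorted from E14.5 mouse fetal liver and cultured at 37°C in serum-free SFEM II with SCF, EPO, IGF-1 and dexamethasone. Treatments: test compound (100 μM or 3 nM), 100 nM dexamethasone, or DMSO. RNA extracted with a column kit, Illumina libraries prepared, sequenced on HiSeq 2500. Three to six replicates.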

CFU-E = test: Mouse CFU-E culture system; assay type: cell-based
human CD34+ HSPC = test: Human CD34+ HSPC erythroid differentiation culture system; assay type: cell-based; conditions: for Formation of BFU-E colonies: human CD34+ HSPC; for Erythroid cell expansion: human CD34+ HSPC from healthy donors
[3] = test system: CD34+ cells from patients with MDS; test: Erythroid differentiation culture of CD34+ cells from patients with MDS; assay type: cell-based, human
In short: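 MDS patient CD34+ cells (eight patients) are cultured in SFEM with rhSCF 20 ng/ml, rhIL-3 5 ng/ml, EPO 1 U/ml and dexamethasone 1 nM, with DMSO or 3 nM test compound. Read-outs: relative cell expansion, CD235a+ fraction by flow cytometry, annexin V apoptosis, and May-Grünwald–Giemsa cytospin morphology. One-tailed t test.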

C57bl/6 mice [4] = conditions: in vivo
C57bl/6 mice [5] = test: Pharmacodynamics study; assay type: in vivo, mouse
In short: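 PHZ hemolytic anemia model: female C57bl/6 mice, 8–10 weeks old, randomised to groups and given test compound at different doses or DMSO control intraperitoneally every day. Anemia induced with intraperitoneal PHZ (60 mg/kg). Complete blood counts taken. 7 to 10 mice per group.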

[6] = test system: Mx1-Cre Srsf2P95H/WT MDS mice; assay type: in vivo; conditions: for BFU-E self-renewal (splenic BFU-E colonies): daily treatment
BFU-Es = test: cAMP assay in BFU-Es; assay type: cell-based, mouse; conditions: PD102807 3 nM, forskolin 10 μM, 45 min
In short: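 Sorted murine fetal-liver BFU-Es are exposed for 45 min to DMSO, 3 nM test compound, or 10 μM forskolin. Cells are lysed in 0.1 M HCl (20 min, room temperature) and cleared at 15,000g for 10 min. Samples are neutralized, acetylated, and run in a competitive cAMP immunoassay (antibody, then cAMP-HRP, 1 h each; HRP developer 1 h). The reaction is stopped with 1 M HCl and read at OD 450 nm.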

[7] = target: human recombinant CHRM4 receptor (Homo sapiens, UniProt P08173); conditions: protein binding assay, IC50 on CHRM1-5
Chain of human recombinant CHRM4 receptor (P08173 whole entry): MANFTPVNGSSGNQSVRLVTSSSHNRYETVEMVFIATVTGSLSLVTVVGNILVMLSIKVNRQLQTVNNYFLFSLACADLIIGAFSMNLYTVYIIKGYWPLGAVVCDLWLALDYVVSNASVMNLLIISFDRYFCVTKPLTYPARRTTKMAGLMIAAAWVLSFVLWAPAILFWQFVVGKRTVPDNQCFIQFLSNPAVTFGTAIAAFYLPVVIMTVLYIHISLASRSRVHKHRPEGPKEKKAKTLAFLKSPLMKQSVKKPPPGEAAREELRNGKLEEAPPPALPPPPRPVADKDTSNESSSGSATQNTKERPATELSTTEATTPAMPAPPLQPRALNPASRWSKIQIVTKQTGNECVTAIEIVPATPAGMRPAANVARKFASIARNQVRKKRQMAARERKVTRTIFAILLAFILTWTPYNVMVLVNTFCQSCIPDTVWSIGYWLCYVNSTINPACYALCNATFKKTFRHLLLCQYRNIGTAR

murine BFU-Es [8] = test: BFU-E colony formation assay of cultured murine BFU-Es; assay type: cell-based, mouse; conditions: colonies counted on day 9 of colony formation assay
In short: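 BFU-Es (lin−Ter119−CD16/CD32−Sca-1−CD41−c-Kit+CD71/Cd24a10%low) are FACS-sorted from E14.5 C57bl/6 fetal liver. Cells are then plated in MethoCult SF M3436, and colonies are counted on day 9. Nine distinct samples; one-tailed t test.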

Question: With `CCCCCCOC(=O)[C@]1(O)C[C@@H]2O[C@@]1(C)n1c3ccccc3c3c4c(c5c6ccccc6n2c5c31)C(=O)NC4` [KT5720] as the compound, how does the “Effect on CHRM4 antagonist-induced BFU-E expansion” value (murine BFU-Es [1]; 2 μM KT5720 with 3 nM PD102807, day 9) read?
Answer: blocked CHRM4 antagonist–induced BFU-E expansion

Question: With `CCOC(=O)c1c(C)[nH]c2ccc3c(c12)CN1CCc2cc(OC)ccc2C1O3` (stereo not shown) [PD102807] as the compound, how does the “Percentage of Ter119+ cells with or without compound” value (murine BFU-Es [1]) read?
Answer: no difference

Question: What about the BFU-E expansion (murine BFU-Es [1]) of the same compound?
Answer: promoted BFU-E expansion at nanomolar concentrations

Question: And the “BFU-E gene signature expression” value (murine BFU-Es [2])?
Answer: up-regulated a gene signature characteristic of BFU-Es

Question: What about the CFU-E proliferation (CFU-E) of the same compound?
Answer: no effect

Question: What about the “Formation of BFU-E colonies” value (human CD34+ HSPC) of the same compound?
Answer: increased formation of BFU-E colonies

Question: What about the Erythroid cell expansion (human CD34+ HSPC) of the same compound?
Answer: expanded erythroid cells

Question: And the “Cell survival or differentiation with and without compound” value ([3]; 3 nM PD102807)?
Answer: no difference

Question: What about the “Production of erythroid cells” value ([3]; 3 nM PD102807, eight patients) of the same compound?
Answer: increased production of erythroid cells

Question: And the Maximal tolerated dose (C57bl/6 mice [4]; mouse)?
Answer: 100 mg/kg

Question: What about the “Anti-anemia minimal effective dose” value (C57bl/6 mice [5]) of the same compound?
Answer: 100 mg/kg

Question: What about the Tolerability in vivo ([6]; MDS mice) of the same compound?
Answer: well tolerated

Question: And the “Weight loss, liver or kidney function” value ([6]; MDS mice)?
Answer: no substantial effects

Question: What about the “White blood cell or platelet production” value ([6]; MDS mice) of the same compound?
Answer: no influence

Question: What about the “BFU-E self-renewal (splenic BFU-E colonies)” value ([6]; MDS mice) of the same compound?
Answer: promoted BFU-E self-renewal

Question: And the “cAMP concentration in BFU-Es relative to DMSO” value (BFU-Es)?
Answer: increased in concentration

Question: What about the “Selectivity for CHRM4 over other muscarinic acetylcholine receptors” value [7] of the same compound?
Answer: selectively inhibits CHRM4 over other muscarinic acetylcholine receptors

Question: For `C=C[C@@]1(C)CC(=O)[C@]2(O)[C@@]3(C)[C@@H](O)CCC(C)(C)[C@@H]3[C@H](O)[C@H](OC(C)=O)[C@@]2(C)O1` [forskolin], which BFU-E expansion (murine BFU-Es [1]) is on record?
Answer: promoted BFU-E expansion

Question: And the “cAMP concentration in BFU-Es relative to DMSO” value (BFU-Es)?
Answer: increased in concentration

Question: What does the source list for `Cc1ccccc1C(OCCN(C)C)c1ccccc1` (stereo not shown) [orphenadrine citrate]?
Answer: BFU-E expansion (murine BFU-Es [1]): triggered BFU-E expansion; Anti-anemia minimal effective dose (C57bl/6 mice [5]): 100 mg/kg; BFU-E self-renewal (splenic BFU-E colonies) ([6]; MDS mice): promoted BFU-E self-renewal; Tolerability in vivo ([6]; mouse, in vivo): well tolerated; White blood cell or platelet production ([6]; mouse, in vivo): no influence

Question: Which results are given for `CC[N+](C)(CC)CCOC(=O)C(O)(c1ccccc1)C1CCCCC1` (stereo not shown) [oxyphenonium bromide]?
Answer: BFU-E expansion and erythrocyte production (murine BFU-Es [1]; 100 μM oxyphenonium bromide): prolonged expansion resulting in increased production of erythrocytes; Percentage of Ter119+ cells with or without compound (murine BFU-Es [1]): no difference; BFU-E expansion (murine BFU-Es [1]): triggered BFU-E expansion; Formation of BFU-E colonies (murine BFU-Es [8]): increased formation of BFU-E colonies; BFU-E gene signature expression (murine BFU-Es [2]): up-regulated a gene signature characteristic of BFU-Es; Formation of BFU-E colonies (human CD34+ HSPC): increased formation of BFU-E colonies; Erythroid cell expansion (human CD34+ HSPC): expanded erythroid cells; Maximal tolerated dose (C57bl/6 mice [4]; female, C57bl/6, mouse, 7 days): 50 mg/kg; Anti-anemia minimal effective dose (C57bl/6 mice [5]): 25 mg/kg; BFU-E self-renewal (splenic BFU-E colonies) ([6]; MDS mice): promoted BFU-E self-renewal
